Drawing on ChEMBL document CHEMBL1129795, “2-Azetidinone cholesterol absorption inhibitors: structure-activity relationships on the heterocyclic nucleus” (1996), this text covers Change for 59 compounds.

Test [1] deals with Cricetinae gen. sp. Briefly: In vivo for cholesterol absorption inhibitory activity using 7-day cholesterol-fed hamster model (expressed as percent change in cholesteryl esters at 50 mg/kg/day). The class given is functional, Cricetulus griseus. An outline of the steps: (§1)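 Hamsters were fed a high-cholesterol diet for 7 days and gavaged once daily with compound in 0.2 mL corn oil. On the last day, animals were sacrificed and hepatic and serum lipids were determined. Results are given as percent change in hepatic cholesteryl ester or serum cholesterol concentration versus diet-fed controls gavaged with corn oil without drug.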

Test [2] deals with Cricetinae gen. sp. The test is described as follows: In vivo cholesterol absorption inhibitory activity using 7-day cholesterol-fed hamster model (expressed as percent change in serum cholesterol at 50 mg/kg/day). Type of test: functional, Cricetulus griseus. Put shortly: as §1

`COc1ccc([C@@H]2[C@H](CCCc3ccccc3)C(=O)N2c2ccc(OC)cc2)cc1`: the figures for the Change in the test with Cricetinae gen. sp. [1] and in the test with Cricetinae gen. sp. [2] were -95% and -45%, respectively.

Regarding `COc1ccc(N2C(=O)[C@@H](CCCc3ccccc3)[C@H]2c2ccc(OC)c(OC)c2)cc1`, the Change in the test with Cricetinae gen. sp. [1] and with Cricetinae gen. sp. [2] was 0% throughout.

`COc1ccc([C@@H]2[C@@H](CCCc3ccccc3)C(=O)N2c2ccc(Cl)cc2)cc1`: the Change is on record as -93% in the test with Cricetinae gen. sp. [1] and -44% with Cricetinae gen. sp. [2].

As to `COc1ccc([C@@H]2[C@@H](CCCc3ccccc3)C(=O)N2C(C)C)cc1`, the Change is reported as -30% in the test on Cricetinae gen. sp. [1] and -16% in the test on Cricetinae gen. sp. [2].

With `CC[C@@]1(CCCc2ccccc2)C(=O)N(c2ccc(OC)cc2)[C@@H]1c1ccc(OC)cc1`, the Change in the test with Cricetinae gen. sp. [1] and with Cricetinae gen. sp. [2] was 0% in each case.

Regarding `COc1ccc(N2C(=O)[C@H](CCCc3ccccc3)[C@H]2c2ccc(N(C)C)cc2)cc1`, the Change in the test on Cricetinae gen. sp. [1] is reported as -60%; with Cricetinae gen. sp. [2], -29%.

On to `COc1ccc([C@H]2N(c3ccccc3)C(=O)[C@]2(F)CCCc2ccccc2)cc1`, for which the figures for the Change with Cricetinae gen. sp. [1] and in the test on Cricetinae gen. sp. [2] were -17% and -10%, respectively.

As to `COc1ccc([C@@H]2[C@@H](CCCCCCc3ccccc3)C(=O)N2c2ccc(OC)cc2)cc1`, the Change was -17% in the test on Cricetinae gen. sp. [1] and -19% in the test with Cricetinae gen. sp. [2].

For `COc1ccc(N2C(=O)[C@H](CCCc3ccccc3)[C@H]2c2ccc(F)cc2)cc1`, the results for the Change in the test on Cricetinae gen. sp. [1] and in the test on Cricetinae gen. sp. [2] were 12% and 0%, respectively.

Regarding `COc1ccc(N2C(=O)C(CCCc3ccccc3)C2(c2ccc(OC)cc2)c2ccc(OC)cc2)cc1` (stereo not drawn), the Change is given as 0% with Cricetinae gen. sp. [1] and -9% in the test on Cricetinae gen. sp. [2].

On to `COc1ccc(N2C(=O)C(CCCc3ccccc3)C23c2ccc(OC)cc2-c2cc(OC)ccc23)cc1` (stereo not drawn), for which the Change in the test with Cricetinae gen. sp. [1] and with Cricetinae gen. sp. [2] was -22% throughout.

`COc1ccc(N2C(=O)[C@@H](CCCc3ccccc3)[C@H]2c2ccc(S)cc2)cc1`: the Change in the test on Cricetinae gen. sp. [1] is on record as 0%; in the test with Cricetinae gen. sp. [2] it was -19%.

Take `COc1ccc(N[C@H](c2ccc(OC)cc2)[C@@H](CCCc2ccccc2)C(=O)O)cc1`: the Change with Cricetinae gen. sp. [1] is on record as 0%; in the test with Cricetinae gen. sp. [2], -8%.

With `COc1ccc(N2C(=O)[C@@H](CCCc3ccccc3)[C@H]2c2ccc3c(c2)OCO3)cc1`, the Change with Cricetinae gen. sp. [1] and in the test with Cricetinae gen. sp. [2] was 0% throughout.

As for `COc1ccc([C@@H]2[C@@H](CCCc3ccccc3)C(=O)N2c2ccc3c(c2)OCO3)cc1`, the Change in the test with Cricetinae gen. sp. [1] is given as -52%; with Cricetinae gen. sp. [2], -19%.

Turning to `CC[C@H]1C(=O)N(c2ccc(OC)cc2)[C@@H]1c1ccc(OC)cc1`, the Change with Cricetinae gen. sp. [1] and in the test with Cricetinae gen. sp. [2] was 0% in each case.

As to `COc1ccc([C@@H]2[C@@H](CCCc3ccccc3)C(=O)N2c2ccc(SC)cc2)cc1`, the Change in the test on Cricetinae gen. sp. [1] is recorded as -70%; in the test on Cricetinae gen. sp. [2], -26%.

On to `COc1ccc([C@@H]2[C@H](C)C(=O)N2c2ccc(OC)cc2)cc1`, for which the Change with Cricetinae gen. sp. [1] and in the test on Cricetinae gen. sp. [2] was 0% throughout.

Take `COc1ccc(CN2C(=O)[C@H](CCCc3ccccc3)[C@H]2c2ccc(OC)cc2)cc1`: the Change in the test with Cricetinae gen. sp. [1] was -26%; in the test on Cricetinae gen. sp. [2], 0%.

With `COc1ccc(N2C(=O)[C@H](CCCc3ccccc3)[C@H]2c2ccc(OC(F)(F)F)cc2)cc1`, the Change was -29% with Cricetinae gen. sp. [1] and 0% in the test on Cricetinae gen. sp. [2].

For the compound `COc1ccc([C@@H]2[C@@H](CCCc3ccccc3)C(=O)N2c2ccc(C)c(C)c2)cc1`, the Change is reported as -39% in the test with Cricetinae gen. sp. [1] and -21% in the test with Cricetinae gen. sp. [2].

As to `COc1ccc([C@@H]2[C@H](CCCCCCc3ccccc3)C(=O)N2c2ccc(OC)cc2)cc1`, the Change in the test with Cricetinae gen. sp. [1] is 0%; in the test with Cricetinae gen. sp. [2], -29%.

Regarding `COc1ccc(C(=O)N2C(=O)[C@H](CCCc3ccccc3)[C@H]2c2ccc(OC)cc2)cc1`, the Change is recorded as 0% with Cricetinae gen. sp. [1] and -25% with Cricetinae gen. sp. [2].

Regarding `COc1ccc([C@@H]2[C@@H](CCCc3ccccc3)C(=O)N2c2ccc(F)cc2)cc1`, the Change is -95% in the test with Cricetinae gen. sp. [1] and -38% with Cricetinae gen. sp. [2].

In the case of `COc1ccc([C@H]2N(c3ccc(OC)cc3)C(=O)[C@]2(Cc2ccccc2)c2ccccc2)cc1`, the Change is -15% with Cricetinae gen. sp. [1] and 23% in the test on Cricetinae gen. sp. [2].

`CCCCOc1ccc([C@@H]2[C@@H](CCCc3ccccc3)C(=O)N2c2ccc(OC)cc2)cc1`: the Change is recorded as -64% with Cricetinae gen. sp. [1] and -34% with Cricetinae gen. sp. [2].

In the case of `COc1ccc([C@H]2N(c3ccccc3)C(=O)[C@@]2(F)CCCc2ccccc2)cc1`, the values for the Change in the test with Cricetinae gen. sp. [1] and in the test on Cricetinae gen. sp. [2] were -94% and -30%, respectively.

For `COc1ccc([C@@H]2[C@H](CCCC3CCCCC3)C(=O)N2c2ccc(OC)cc2)cc1`, the results for the Change with Cricetinae gen. sp. [1] and in the test on Cricetinae gen. sp. [2] were -28% and 12%, respectively.

With `COc1ccc(N2C(=O)[C@H](CCCc3ccccc3)[C@H]2c2ccc(OC)cc2OC)cc1`, the results for the Change in the test on Cricetinae gen. sp. [1] and with Cricetinae gen. sp. [2] were -78% and -26%, respectively.

As for `COc1ccc(N2C(=O)[C@H](CCCc3ccccc3)[C@H]2c2ccc(S(C)(=O)=O)cc2)cc1`, the Change with Cricetinae gen. sp. [1] is -75%; with Cricetinae gen. sp. [2] it was -26%.

For the compound `CC[C@]1(CCCc2ccccc2)C(=O)N(c2ccc(OC)cc2)[C@@H]1c1ccc(OC)cc1`, the Change in the test on Cricetinae gen. sp. [1] and in the test with Cricetinae gen. sp. [2] was 0% each time.

Take `COc1ccc([C@@H]2[C@@H](CCCc3ccccc3)C(=O)N2c2ccc(C(C)=O)cc2)cc1`: the Change with Cricetinae gen. sp. [1] is given as -90%; with Cricetinae gen. sp. [2], -40%.

Take `COc1ccc([C@H]2N(c3ccc(OC)cc3)C(=O)[C@@]2(C)CCCc2ccccc2)cc1`: the Change with Cricetinae gen. sp. [1] is -56%; with Cricetinae gen. sp. [2] it was 0%.

Consider `COc1ccc(N2C(=O)C(CCCc3ccccc3)[C@]2(c2ccc(OC)cc2)C(F)(F)F)cc1` (stereo partly drawn), for which the Change is -11% with Cricetinae gen. sp. [1] and 0% with Cricetinae gen. sp. [2].

`COc1ccc([C@H]2N(c3ccc(OC)cc3)C(=O)[C@]2(C)CCCc2ccccc2)cc1`: the Change in the test on Cricetinae gen. sp. [1] was 21%; in the test with Cricetinae gen. sp. [2], 0%.

For `COc1ccc(N2C(=O)[C@H](CCCc3ccccc3)[C@H]2c2ccc([S+](C)[O-])cc2)cc1` (stereo partly drawn), the Change was -32% in the test with Cricetinae gen. sp. [1] and -17% in the test with Cricetinae gen. sp. [2].

For the compound `COc1ccc([C@@H]2[C@@H](CCCc3ccccc3)C(=O)N2c2ccccc2)cc1`, the Change was -95% in the test on Cricetinae gen. sp. [1] and -49% in the test on Cricetinae gen. sp. [2].

For `COc1ccc(N2C(=O)[C@H](CCCc3ccccc3)[C@H]2c2ccc(Oc3ccccc3)cc2)cc1`, the Change in the test with Cricetinae gen. sp. [1] is on record as -77%; in the test with Cricetinae gen. sp. [2] it was -37%.

As for `CCCOc1ccc([C@@H]2[C@@H](CCCc3ccccc3)C(=O)N2c2ccc(OC)cc2)cc1`, the values for the Change in the test with Cricetinae gen. sp. [1] and in the test on Cricetinae gen. sp. [2] were -95% and -40%, respectively.

On to `COc1ccc([C@@H]2[C@@H](CCc3ccccc3)C(=O)N2c2ccc(OC)cc2)cc1`, for which the Change with Cricetinae gen. sp. [1] and in the test on Cricetinae gen. sp. [2] was 0% throughout.

Take `COc1ccc([C@@H]2[C@@H](CCCC3CCCCC3)C(=O)N2c2ccc(OC)cc2)cc1`: the Change is recorded as -47% in the test with Cricetinae gen. sp. [1] and -23% with Cricetinae gen. sp. [2].

`COc1ccc([C@H]2N(c3ccc(OC)cc3)C(=O)[C@@]2(Cc2ccccc2)c2ccccc2)cc1`: the Change in the test with Cricetinae gen. sp. [1] and with Cricetinae gen. sp. [2] was 16% each time.

On to `COc1ccc([C@@H]2[C@@H](CCCc3ccccc3)C(=O)N2c2ccc(C#N)cc2)cc1`, for which the Change is -74% in the test with Cricetinae gen. sp. [1] and -35% in the test with Cricetinae gen. sp. [2].

As to `CCCCOc1ccc([C@@H]2[C@H](CCCc3ccccc3)C(=O)N2c2ccc(OC)cc2)cc1`, the Change with Cricetinae gen. sp. [1] is on record as -70%; with Cricetinae gen. sp. [2] it was -15%.

For `COc1ccc([C@@H]2[C@@H](CCCc3ccccc3)C(=O)N2C(=O)c2ccccc2)cc1`, the results for the Change in the test with Cricetinae gen. sp. [1] and in the test on Cricetinae gen. sp. [2] were 16% and 0%, respectively.

In the case of `COc1ccc([C@@H]2[C@@H](CCCc3ccccc3)C(=O)N2c2c(OC)cc(OC)cc2OC)cc1`, the Change in the test with Cricetinae gen. sp. [1] and in the test on Cricetinae gen. sp. [2] was 0% each time.

Consider `C=CCOc1ccc(N2C(=O)[C@H](CCCc3ccccc3)[C@H]2c2ccc(OC)cc2)cc1`, for which the Change was -90% with Cricetinae gen. sp. [1] and -44% with Cricetinae gen. sp. [2].

As for `COc1ccc([C@H]2N(c3ccc(OC)cc3)C(=O)C2(c2ccccc2)c2ccccc2)cc1`, the Change with Cricetinae gen. sp. [1] and with Cricetinae gen. sp. [2] was 0% in each case.

Turning to `COc1ccc(N2C(=O)[C@@H](CCCc3ccccc3)[C@H]2c2ccc(OC(C)C)cc2)cc1`, the Change is -78% in the test on Cricetinae gen. sp. [1] and -28% in the test on Cricetinae gen. sp. [2].

With `COCc1ccc([C@@H]2[C@@H](CCCc3ccccc3)C(=O)N2c2ccc(OC)cc2)cc1`, the results for the Change in the test with Cricetinae gen. sp. [1] and in the test on Cricetinae gen. sp. [2] were -56% and -27%, respectively.

In the case of `COc1ccc([C@@H]2[C@@H](CCCc3ccccc3)C(=O)N2C)cc1`, the Change in the test on Cricetinae gen. sp. [1] and in the test on Cricetinae gen. sp. [2] was 0% each time.

On to `COc1ccc([C@H]2NC(=O)[C@@H]2CCCc2ccccc2)cc1`, for which the Change in the test on Cricetinae gen. sp. [1] and with Cricetinae gen. sp. [2] was 0% each time.

In the case of `COc1ccc(N2C(=O)[C@H](CCCc3ccccc3)[C@H]2c2ccc(OCc3ccccc3)cc2)cc1`, the Change in the test on Cricetinae gen. sp. [1] was -48%; in the test on Cricetinae gen. sp. [2], -15%.

Turning to `COc1ccc([C@@H]2[C@H](CCCCc3ccccc3)C(=O)N2c2ccc(OC)cc2)cc1`, the Change is recorded as -72% in the test with Cricetinae gen. sp. [1] and -28% with Cricetinae gen. sp. [2].

Turning to `CC[C@@]1(c2ccccc2)C(=O)N(c2ccc(OC)cc2)[C@@H]1c1ccc(OC)cc1`, the Change with Cricetinae gen. sp. [1] is reported as -28%; in the test on Cricetinae gen. sp. [2] it was 0%.

Regarding `COc1ccc([C@@H]2[C@@H](CCCc3ccccc3)C(=O)N2c2cccc(N)c2)cc1`, the figures for the Change in the test on Cricetinae gen. sp. [1] and with Cricetinae gen. sp. [2] were -54% and -25%, respectively.

`COc1ccc([C@@H]2[C@@H](CCCCc3ccccc3)C(=O)N2c2ccc(OC)cc2)cc1`: the Change with Cricetinae gen. sp. [1] was -23%; with Cricetinae gen. sp. [2] it was -8%.

In the case of `COc1ccc([C@@H]2[C@@H](CCCc3ccccc3)C(=O)N2c2ccc(C)cc2)cc1`, the results for the Change in the test with Cricetinae gen. sp. [1] and in the test on Cricetinae gen. sp. [2] were -90% and -38%, respectively.

As for `COc1ccc([C@@H]2[C@@H](CCCc3ccccc3)C(=O)N2C2CCCCC2)cc1`, the Change with Cricetinae gen. sp. [1] and in the test on Cricetinae gen. sp. [2] was 0% in each case.
